Results taken from ChEMBL document CHEMBL1649574, “Prevalence and characterization of heterogeneous vancomycin-intermediate Staphylococcus aureus isolates from 14 cities in China” (2009).

How the values were obtained:
Assay type in all cases: functional
[1] = tested on: Staphylococcus aureus; assay: Antimicrobial activity against vancomycin-susceptible Staphylococcus aureus assessed as growth inhibition at MIC; parameters: scale not given: the % may be the effect or the level left
[2] = tested on: Staphylococcus aureus; assay: Antimicrobial activity against SCCmec type III vancomycin-intermediate Staphylococcus aureus isolate gz06051 by agar dilution method
In short: (§1)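 Agar-dilution MICs were measured on a subset of 200 blood MRSA isolates from China. Agents: oxacillin, rifampin, gentamicin, levofloxacin, erythromycin, vancomycin, teicoplanin, tigecycline, ceftobiprole and linezolid. Phenotype came from the PAP-AUC ratio of each isolate to S. aureus Mu3 (VSSA <0.9; hVISA 0.9 to 1.3; VISA ≥1.3), read on BHI agar with 0 to 8.0 mg/liter vancomycin after 48 h at 35°C.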

[3] = tested on: Staphylococcus aureus; assay: Antimicrobial activity against heterogeneous vancomycin-intermediate Staphylococcus aureus assessed as susceptible isolates by agar dilution method
In short: (§2)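 MICs by agar dilution for all 200 MRSA blood isolates (oxacillin, rifampin, gentamicin, levofloxacin, erythromycin, vancomycin, teicoplanin, tigecycline, ceftobiprole, linezolid). Isolates were grouped by PAP-AUC ratio against S. aureus Mu3: below 0.9 VSSA, 0.9 to 1.3 hVISA, 1.3 or more VISA.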

[4] = tested on: Staphylococcus aureus; assay: Antimicrobial activity against SCCmec type II vancomycin-intermediate Staphylococcus aureus isolate b2k4781 by agar dilution method; in short: as §1
[5] = tested on: Staphylococcus aureus; assay: Antimicrobial activity against heterogeneous vancomycin-intermediate Staphylococcus aureus assessed as growth inhibition at 2 times MIC; parameters: scale not given: the % may be the effect or the level left
[6] = tested on: Staphylococcus aureus; assay: Antimicrobial activity against SCCmec type III vancomycin-intermediate Staphylococcus aureus isolate b3k5923 by agar dilution method; in short: as §1
[7] = tested on: Staphylococcus aureus; assay: Antimicrobial activity against vancomycin-susceptible Staphylococcus aureus assessed as growth inhibition at 4 times MIC; parameters: scale not given: the % may be the effect or the level left
[8] = tested on: Staphylococcus aureus; assay: Antimicrobial activity against SCCmec type III vancomycin-intermediate Staphylococcus aureus isolate b6k1642 by agar dilution method; in short: as §1
[9] = tested on: Staphylococcus aureus; assay: Antimicrobial activity against SCCmec type III vancomycin-intermediate Staphylococcus aureus isolate gz07030 by agar dilution method; in short: as §1
[10] = tested on: Staphylococcus aureus; assay: Antimicrobial activity against SCCmec type III vancomycin-intermediate Staphylococcus aureus isolate 15b52 by agar dilution method; in short: as §1
[11] = tested on: Staphylococcus aureus; assay: Antimicrobial activity against SCCmec type III vancomycin-intermediate Staphylococcus aureus isolate gz06040 by agar dilution method; in short: as §1
[12] = tested on: Staphylococcus aureus; assay: Antimicrobial activity against heterogeneous vancomycin-intermediate Staphylococcus aureus assessed as growth inhibition at 0.5 times MIC; parameters: scale not given: the % may be the effect or the level left
[13] = tested on: Staphylococcus aureus; assay: Antimicrobial activity against heterogeneous vancomycin-intermediate Staphylococcus aureus assessed as growth inhibition at 0.125 times MIC; parameters: scale not given: the % may be the effect or the level left
[14] = tested on: Staphylococcus aureus; assay: Antimicrobial activity against heterogeneous vancomycin-intermediate Staphylococcus aureus assessed as growth inhibition at 16 times MIC; parameters: scale not given: the % may be the effect or the level left
[15] = tested on: Staphylococcus aureus; assay: Antimicrobial activity against vancomycin-susceptible Staphylococcus aureus assessed as growth inhibition at 2 times MIC; parameters: scale not given: the % may be the effect or the level left
[16] = tested on: Staphylococcus aureus; assay: Antimicrobial activity against SCCmec type III vancomycin-intermediate Staphylococcus aureus isolate 11b091 by agar dilution method; in short: as §1
[17] = tested on: Staphylococcus aureus; assay: Antimicrobial activity against vancomycin-intermediate Staphylococcus aureus by agar dilution method; in short: as §1
[18] = tested on: Staphylococcus aureus; assay: Antimicrobial activity against SCCmec type III vancomycin-intermediate Staphylococcus aureus isolate 5zjsau3 by agar dilution method; in short: as §1
[19] = tested on: Staphylococcus aureus; assay: Antimicrobial activity against vancomycin-susceptible Staphylococcus aureus assessed as growth inhibition at 0.5 times MIC; parameters: scale not given: the % may be the effect or the level left
[20] = tested on: Staphylococcus aureus; assay: Antimicrobial activity against SCCmec type III vancomycin-intermediate Staphylococcus aureus isolate xa07029 by agar dilution method; in short: as §1
[21] = tested on: Staphylococcus aureus; assay: Antimicrobial activity against SCCmec type III vancomycin-intermediate Staphylococcus aureus isolate b4k6307 by agar dilution method; in short: as §1
[22] = tested on: Staphylococcus aureus; assay: Antimicrobial activity against vancomycin-susceptible Staphylococcus aureus assessed as growth inhibition at 0.125 times MIC; parameters: scale not given: the % may be the effect or the level left
[23] = tested on: Staphylococcus aureus; assay: Antimicrobial activity against SCCmec type III vancomycin-intermediate Staphylococcus aureus isolate b6k7974 by agar dilution method; in short: as §1
[24] = tested on: Staphylococcus aureus; assay: Antimicrobial activity against SCCmec type II vancomycin-intermediate Staphylococcus aureus isolate 4sy32 by agar dilution method; in short: as §1
[25] = tested on: Staphylococcus aureus; assay: Antimicrobial activity against SCCmec type III vancomycin-intermediate Staphylococcus aureus isolate b3k2345 by agar dilution method; in short: as §1
[26] = tested on: Staphylococcus aureus; assay: Antimicrobial activity against SCCmec type III vancomycin-intermediate Staphylococcus aureus isolate gs07022 by agar dilution method; in short: as §1
[27] = tested on: Staphylococcus aureus; assay: Antimicrobial activity against SCCmec type II vancomycin-intermediate Staphylococcus aureus isolate 6zjsau7 by agar dilution method; in short: as §1
[28] = tested on: Staphylococcus aureus; assay: Antimicrobial activity against heterogeneous vancomycin-intermediate Staphylococcus aureus assessed as intermediate isolates by agar dilution method; in short: as §2
[29] = tested on: Staphylococcus aureus; assay: Antimicrobial activity against SCCmec type II vancomycin-intermediate Staphylococcus aureus isolate 07b63 by agar dilution method; in short: as §1
[30] = tested on: Staphylococcus aureus; assay: Antimicrobial activity against SCCmec type II vancomycin-intermediate Staphylococcus aureus isolate sh06024 by agar dilution method; in short: as §1
[31] = tested on: Staphylococcus aureus; assay: Antimicrobial activity against heterogeneous vancomycin-intermediate Staphylococcus aureus assessed as growth inhibition at 4 times MIC; parameters: scale not given: the % may be the effect or the level left
[32] = tested on: Staphylococcus aureus; assay: Antimicrobial activity against heterogeneous vancomycin-susceptible Staphylococcus aureus assessed as susceptible isolates by agar dilution method; in short: as §2
[33] = tested on: Staphylococcus aureus; assay: Antimicrobial activity against heterogeneous vancomycin-intermediate Staphylococcus aureus by agar dilution method; in short: as §1
[34] = tested on: Staphylococcus aureus; assay: Antimicrobial activity against SCCmec type III vancomycin-intermediate Staphylococcus aureus isolate zj07028 by agar dilution method; in short: as §1
[35] = tested on: Staphylococcus aureus; assay: Antimicrobial activity against SCCmec type III vancomycin-intermediate Staphylococcus aureus isolate 13b16 by agar dilution method; in short: as §1
[36] = tested on: Staphylococcus aureus; assay: Antimicrobial activity against vancomycin-susceptible Staphylococcus aureus assessed as growth inhibition at 0.25 times MIC; parameters: scale not given: the % may be the effect or the level left
[37] = tested on: Staphylococcus aureus; assay: Antimicrobial activity against heterogeneous vancomycin-intermediate Staphylococcus aureus assessed as growth inhibition at 0.25 times MIC; parameters: scale not given: the % may be the effect or the level left
[38] = tested on: Staphylococcus aureus; assay: Antimicrobial activity against vancomycin-susceptible Staphylococcus aureus by agar dilution method; in short: as §1
[39] = tested on: Staphylococcus aureus; assay: Antimicrobial activity against heterogeneous vancomycin-susceptible Staphylococcus aureus assessed as intermediate isolates by agar dilution method
[40] = tested on: Staphylococcus aureus; assay: Antimicrobial activity against heterogeneous vancomycin-intermediate Staphylococcus aureus assessed as growth inhibition at MIC; parameters: scale not given: the % may be the effect or the level left
[41] = tested on: Staphylococcus aureus; assay: Antimicrobial activity against SCCmec type IV vancomycin-intermediate Staphylococcus aureus isolate 06b41 by agar dilution method; in short: as §1
[42] = tested on: Staphylococcus aureus; assay: Antimicrobial activity against SCCmec type II vancomycin-intermediate Staphylococcus aureus isolate 4sy39 by agar dilution method; in short: as §1
[43] = tested on: Staphylococcus aureus; assay: Antimicrobial activity against SCCmec type III vancomycin-intermediate Staphylococcus aureus isolate sh07043 by agar dilution method; in short: as §1
[44] = tested on: Staphylococcus aureus; assay: Antimicrobial activity against vancomycin-susceptible Staphylococcus aureus assessed as growth inhibition at 16 times MIC; parameters: scale not given: the % may be the effect or the level left
[45] = tested on: Staphylococcus aureus; assay: Antimicrobial activity against SCCmec type III vancomycin-intermediate Staphylococcus aureus isolate bd4768 by agar dilution method; in short: as §1
[46] = tested on: Staphylococcus aureus; assay: Antimicrobial activity against SCCmec type III vancomycin-intermediate Staphylococcus aureus isolate b5k3529 by agar dilution method; in short: as §1
[47] = tested on: Staphylococcus aureus; assay: Antimicrobial activity against SCCmec type III vancomycin-intermediate Staphylococcus aureus isolate b2k3421 by agar dilution method; in short: as §1
[48] = tested on: Staphylococcus aureus; assay: Antimicrobial activity against SCCmec type III vancomycin-intermediate Staphylococcus aureus isolate b5k3578 by agar dilution method; in short: as §1

Nc1nc(/C(=N/O)C(=O)N[C@@H]2C(=O)N3C(C(=O)O)=C(/C=C4\CCN([C@@H]5CCNC5)C4=O)CS[C@H]23)ns1 [CEFTOBIPROLE]
2.31%: Activity [36]
2 µg/mL: MIC [2] | MIC [4] | MIC [6] | MIC [8] | MIC [9] | MIC [10] | MIC [16] | MIC [20] | MIC [23] | MIC [25] | MIC [30] | MIC50 [33] | MIC90 [33] | MIC [34] | MIC50 [38] | MIC90 [38] | MIC [43] | MIC [45] | MIC [46] | MIC [47] | MIC [48]
11.1%: Activity [12]
0%: Activity [13] | Activity [22] | Activity [28] | Activity [37] | Activity [39]
1 µg/mL: MIC [11] | MIC [21] | MIC [26] | MIC [29] | MIC [35] | MIC [41]
100%: Activity [3] | Activity [7] | Activity [14] | Activity [15] | Activity [31] | Activity [32] | Activity [44]
33.3%: Activity [40]
4 µg/mL: MIC [27]
4.62%: Activity [19]
0.5 µg/mL: MIC [17] | MIC [18] | MIC [24] | MIC [42]
27.2%: Activity [1]
96.3%: Activity [5]
